In brackets after ≈: the same amount, converted by molar mass. Where only a bound is given, the exact number is not on record here.

Holding throughout (type): functional
In test [1] the test system is Mycobacterium tuberculosis. Description: Antimycobacterial activity against non-replicating Mycobacterium tuberculosis mc2 6220 harboring panCD/lysA deletion mutant incubated for 3 days measured at OD580 = 0.1 by two-fold serial dilution method. The method, boiled down:
(§1)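 M. tuberculosis mc26220 washed twice in PBS-tyloxapol and resuspended in Sauton's-based nonreplicating medium (pH 5.0, butyrate 0.05%, BSA, tyloxapol, lysine, pantothenate, 0.5 mM NaNO2). Incubated at 1% O2, 5% CO2 with 2-fold serially diluted compound from DMSO. After 3 days, diluted 5-fold in fresh replicating medium for outgrowth at 20% O2. Reported as MIC90.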

For test [2], the system named is Mycobacterium tuberculosis. In words: Antimycobacterial activity against replicating Mycobacterium tuberculosis mc2 6220 harboring panCD/lysA deletion mutant by two-fold serial dilution method. The method, boiled down:
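M. tuberculosis mc26220 in replicating medium supplemented with glycerol (final 0.5%), OADC, casamino acids 0.05%, lysine 240 μg/mL and pantothenate 24 μg/mL. Exposed to 2-fold serially diluted compound from DMSO. OD580 read after 7 days at 20% O2, 5% CO2. Reported as MIC90.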

Test [3] relates to Mycobacterium tuberculosis. In words: Antimycobacterial activity against non-replicating Mycobacterium tuberculosis mc2 6220 harboring panCD/lysA deletion mutant incubated for 3 days measured at OD580 = 0.01 by two-fold serial dilution method. The method, boiled down: as §1
The test system of test [4] is Mycobacterium tuberculosis. Description: Antimycobacterial activity against non-replicating Mycobacterium tuberculosis mc2 6220 harboring panCD/lysA deletion mutant incubated for 6 days measured at OD580 = 0.1 by two-fold serial dilution method. The method, boiled down: as §1
Test [5] concerns Mycobacterium tuberculosis. Description: Antimycobacterial activity against replicating Mycobacterium tuberculosis mc2 6220 harboring panCD/lysA deletion mutant incubated for 3 days measured at OD580 = 0.01 by two-fold serial dilution method.
Test [6] concerns Mycobacterium tuberculosis. In words: Antimycobacterial activity against non-replicating Mycobacterium tuberculosis mc2 6220 harboring panCD/lysA deletion mutant incubated for 7 days measured at OD580 = 0.1 by two-fold serial dilution method. The method, boiled down: as §1
Test [7] deals with Mycobacterium tuberculosis. In words: Antimycobacterial activity against non-replicating Mycobacterium tuberculosis mc2 6220 harboring panCD/lysA deletion mutant incubated for 7 days measured at OD580 = 0.01 by two-fold serial dilution method. The method, boiled down:
as §1

Regarding `CCCc1noc(C2=C(C)CS[C@@H]3[C@H](NC(=O)Cc4ccc(Cl)cc4)C(=O)N23)n1`, the MIC90 (in general, the lowest concentration that inhibits either 90% of growth or 90% of the strains tested, depending on the study) in test [1] was 2.63 µg/mL (≈ 6.07 µM); in test [2], above 100 µg/mL.

Consider `C#CCOC(=O)C1=C(C)CS[C@@H]2[C@H](NC(=O)CCc3ccc(Cl)cc3)C(=O)N12`, for which the MIC90 was 7.85 µg/mL (≈ 18.7 µM) in test [1], 0.56 µg/mL (≈ 1.34 µM) in test [3] and above 100 µg/mL in test [2].

As for `CC1=C(c2nc(C)no2)N2C(=O)[C@@H](NC(=O)COc3ccc(C(F)(F)F)cc3)[C@H]2SC1`, the MIC90 in test [1] was 5.26 µg/mL (≈ 11.6 µM); in test [2] it was above 100 µg/mL.

With `CC1=C(C(=O)O)N2C(=O)[C@@H](NC(=O)[C@H](N)c3ccccc3)[C@H]2SC1` [CEPHALEXIN ANHYDROUS], the MIC90 in test [1] worked out at 61.35 µg/mL (≈ 177 µM); in test [4], 70.42 µg/mL (≈ 203 µM); in test [3], 97.93 µg/mL (≈ 282 µM); in test [5] it was 33.99 µg/mL (≈ 97.8 µM); in test [6], 100 µg/mL (≈ 288 µM); in test [2], 33.99 µg/mL (≈ 97.8 µM).

On to `CCCOC[C@H]1C(C)=CS[C@@H]2[C@H](NC(=O)COc3ccccc3)C(=O)N21`, for which the MIC90 in test [1] and in test [2] was above 100 µg/mL in each case.

With `CCCc1noc(C2=C(C)CS[C@@H]3[C@H](NC(=O)COc4ccc(C)cc4)C(=O)N23)n1`, the results for the MIC90 in test [1] and in test [2] were 14.31 µg/mL (≈ 33.4 µM) and above 100 µg/mL, respectively.

In the case of `COC(=O)C1=C(C)CS[C@@H]2[C@H](NC(=O)CCc3ccc(OC)cc3)C(=O)N12`, the MIC90 in test [3] came to 0.39 µg/mL (≈ 0.999 µM); in test [6], 3.28 µg/mL (≈ 8.4 µM); in test [2] it was 59.82 µg/mL (≈ 153 µM).

With `CC1=CS[C@@H]2[C@H](NC(=O)COc3ccccc3)C(=O)N2[C@H]1CO`, the MIC90 in test [1] and in test [2] was above 100 µg/mL in each case.

Regarding `CCCOC(=O)C1=C(C)CS[C@@H]2[C@H](NC(=O)CCc3ccc(OC)cc3)C(=O)N12`, the MIC90 is below 0.2 µg/mL in test [6], below 0.2 µg/mL in test [7] and above 100 µg/mL in test [2].

With `CCOC(=O)C1=C(C)CS[C@@H]2[C@H](NC(=O)COc3ccccc3)C(=O)N12`, the results for the MIC90 in test [6], in test [7] and in test [2] were 1.71 µg/mL (≈ 4.54 µM), 0.66 µg/mL (≈ 1.75 µM) and 57.85 µg/mL (≈ 154 µM), respectively.

Turning to `COc1ccc(OCC(=O)N[C@@H]2C(=O)N3C(c4nc(C)no4)=C(C)CS[C@H]23)cc1`, the MIC90 was 14.57 µg/mL (≈ 35 µM) in test [1] and above 100 µg/mL in test [2].

Take `CC1=C(C(=O)OCc2ccccc2)N2C(=O)[C@@H](NC(=O)COc3ccc(Cl)cc3)[C@H]2SC1`: the MIC90 in test [6] is 8.07 µg/mL (≈ 17.1 µM); in test [7], 0.87 µg/mL (≈ 1.84 µM); in test [2], above 100 µg/mL.

In the case of `CCCOC(=O)C1=C(C)CS[C@@H]2[C@H](NC(=O)CCc3ccccc3)C(=O)N12`, the MIC90 in test [6] is 1.24 µg/mL (≈ 3.19 µM); in test [7], 0.6 µg/mL (≈ 1.54 µM); in test [2], 53.64 µg/mL (≈ 138 µM).

For the compound `CCCCOC(=O)C1=C(C)CS[C@@H]2[C@H](NC(=O)COc3ccc(Cl)cc3)C(=O)N12`, the MIC90 was 1.01 µg/mL (≈ 2.3 µM) in test [6], 0.43 µg/mL (≈ 0.98 µM) in test [7] and above 100 µg/mL in test [2].

On to `C#CCNC(=O)C1=C(C)CS[C@@H]2[C@H](NC(=O)COc3ccccc3)C(=O)N12`, for which the values for the MIC90 in test [6], in test [7] and in test [2] were above 38.54 µg/mL, above 38.54 µg/mL and above 100 µg/mL, respectively.

On to `COc1ccc(CCC(=O)N[C@@H]2C(=O)N3C(C(=O)O)=C(C)CS[C@H]23)cc1`, for which the MIC90 in test [6] was above 37.64 µg/mL; in test [7], above 37.64 µg/mL; in test [2] it was above 100 µg/mL.

In the case of `C#CCOC(=O)C1=C(C)CS[C@@H]2[C@H](NC(=O)CCc3ccccc3)C(=O)N12`, the MIC90 is 19.97 µg/mL (≈ 51.9 µM) in test [1], 1.11 µg/mL (≈ 2.89 µM) in test [3] and above 100 µg/mL in test [2].

Consider `CCOC(=O)C1=C(C)CS[C@@H]2[C@H](NC(=O)CCc3ccccc3)C(=O)N12`, for which the MIC90 is 1.15 µg/mL (≈ 3.07 µM) in test [6], 0.47 µg/mL (≈ 1.26 µM) in test [7] and above 100 µg/mL in test [2].

Consider `COc1ccc(CCC(=O)N[C@@H]2C(=O)N3C(C(=O)OCc4ccccc4)=C(C)CS[C@H]23)cc1`, for which the MIC90 in test [6] was 0.42 µg/mL (≈ 0.9 µM); in test [7], 0.39 µg/mL (≈ 0.836 µM); in test [2], above 100 µg/mL.

For the compound `CC1=C(C(=O)O/N=C(\C)N)N2C(=O)[C@@H](NC(=O)COc3ccccc3)[C@H]2SC1`, the MIC90 in test [6] was 8.12 µg/mL (≈ 20.1 µM); in test [7], 5.6 µg/mL (≈ 13.8 µM); in test [2], above 100 µg/mL.

In the case of `COc1ccc(CCC(=O)N[C@@H]2C(=O)N3C(c4nc(C)no4)=C(C)CS[C@H]23)cc1`, the results for the MIC90 in test [6], in test [7] and in test [2] were 1.68 µg/mL (≈ 4.05 µM), 1.13 µg/mL (≈ 2.73 µM) and above 100 µg/mL, respectively.

`CC1=C(c2nc(C)no2)N2C(=O)[C@@H](NC(=O)COc3ccc(C)cc3)[C@H]2SC1`: the MIC90 in test [1] is 7.42 µg/mL (≈ 18.5 µM); in test [2], above 100 µg/mL.

Regarding `CCOC(=O)C1=C(C)CS[C@@H]2[C@H](NC(=O)CCc3ccc(OC)cc3)C(=O)N12`, the MIC90 in test [6] is 0.51 µg/mL (≈ 1.26 µM); in test [7], 0.4 µg/mL (≈ 0.989 µM); in test [2], 21.37 µg/mL (≈ 52.8 µM).

In the case of `COC[C@H]1C(C)=CS[C@@H]2[C@H](NC(=O)COc3ccccc3)C(=O)N21`, the MIC90 was above 34.84 µg/mL in test [6], above 34.84 µg/mL in test [7] and above 87.82 µg/mL in test [2].

`CNC(=O)C1=C(C)CS[C@@H]2[C@H](NC(=O)COc3ccccc3)C(=O)N12`: the values for the MIC90 in test [6], in test [7] and in test [2] were above 36.14 µg/mL, above 36.14 µg/mL and above 100 µg/mL, respectively.

Consider `COC(=O)C1=C(C)CS[C@@H]2[C@H](NC(=O)COc3ccc(OC)cc3)C(=O)N12`, for which the MIC90 is 4.28 µg/mL (≈ 10.9 µM) in test [6], 2.01 µg/mL (≈ 5.12 µM) in test [7] and above 100 µg/mL in test [2].

Take `CCCCOc1ccc(CCC(=O)N[C@@H]2C(=O)N3C(c4nc(C)no4)=C(C)CS[C@H]23)cc1`: the results for the MIC90 in test [1] and in test [2] were 59.36 µg/mL (≈ 130 µM) and above 100 µg/mL, respectively.

With `COCC1=C(C)CS[C@@H]2[C@H](NC(=O)COc3ccccc3)C(=O)N12`, the MIC90 in test [1] was above 100 µg/mL; in test [2] it was above 96.74 µg/mL.

As for `COC(=O)C1=C(C)CS[C@@H]2[C@H](NC(=O)[C@H](NC(=O)OC(C)(C)C)c3ccccc3)C(=O)N12`, the MIC90 was 18.07 µg/mL (≈ 39.2 µM) in test [6], 16.51 µg/mL (≈ 35.8 µM) in test [7] and above 100 µg/mL in test [2].

For `CCCCOC(=O)C1=C(C)CS[C@@H]2[C@H](NC(=O)COc3ccc(OC)cc3)C(=O)N12`, the MIC90 in test [6] is 1.12 µg/mL (≈ 2.58 µM); in test [7], 0.71 µg/mL (≈ 1.63 µM); in test [2] it was above 100 µg/mL.

`CCCOC(=O)C1C(C)=CS[C@@H]2[C@H](NC(=O)CCc3ccc(OC)cc3)C(=O)N12` (stereo not given in full): the MIC90 was below 0.23 µg/mL in test [6], 0.21 µg/mL (≈ 0.502 µM) in test [7] and 49.5 µg/mL (≈ 118 µM) in test [2].

`CCCOC(=O)C1=C(C)CS[C@@H]2[C@H](NC(=O)COc3ccc(Cl)cc3)C(=O)N12`: the MIC90 in test [6] was 1.34 µg/mL (≈ 3.15 µM); in test [7] it was 0.66 µg/mL (≈ 1.55 µM); in test [2] it was above 100 µg/mL.

On to `CC1=C(c2nc(C)no2)N2C(=O)[C@@H](NC(=O)COc3ccccc3)[C@H]2SC1`, for which the MIC90 was 1.85 µg/mL (≈ 4.79 µM) in test [6], 0.88 µg/mL (≈ 2.28 µM) in test [7] and above 100 µg/mL in test [2].

On to `CCOC(=O)C1=C(C)CS[C@@H]2[C@H](NC(=O)COc3ccc(Cl)cc3)C(=O)N12`, for which the MIC90 in test [6] is 2.38 µg/mL (≈ 5.79 µM); in test [7], 1.07 µg/mL (≈ 2.6 µM); in test [2], above 100 µg/mL.

With `C#CCOC(=O)C1=C(C)CS[C@@H]2[C@H](NC(=O)COc3ccc(Cl)cc3)C(=O)N12`, the MIC90 in test [6] was 3.95 µg/mL (≈ 9.39 µM); in test [7], 1.53 µg/mL (≈ 3.64 µM); in test [2], above 100 µg/mL.

Take `CC1=C(c2nc(C)no2)N2C(=O)[C@@H](NC(=O)COc3cccc(Cl)c3)[C@H]2SC1`: the MIC90 in test [1] was 2.59 µg/mL (≈ 6.15 µM); in test [2], above 100 µg/mL.

In the case of `CC1=C(c2nc(C)no2)N2C(=O)[C@@H](NC(=O)OC(C)(C)C)[C@H]2SC1`, the MIC90 was 9.16 µg/mL (≈ 26 µM) in test [6], 5.3 µg/mL (≈ 15 µM) in test [7] and above 100 µg/mL in test [2].

As to `COC(=O)C1=C(C)CS[C@@H]2[C@H](NC(=O)COc3ccccc3)C(=O)N12`, the figures for the MIC90 in test [6], in test [7] and in test [2] were 2.93 µg/mL (≈ 8.08 µM), 2.07 µg/mL (≈ 5.71 µM) and above 100 µg/mL, respectively.

`CCCc1noc(C2=C(C)CS[C@@H]3[C@H](NC(=O)CCc4ccc(OC)cc4)C(=O)N23)n1`: the MIC90 was 0.67 µg/mL (≈ 1.51 µM) in test [6], 0.37 µg/mL (≈ 0.836 µM) in test [7] and above 100 µg/mL in test [2].

For the origin of these results see ChEMBL document CHEMBL4425095, “Novel Cephalosporins Selectively Active on Nonreplicating Mycobacterium tuberculosis” (J Med Chem, 2016).
